Test results taken from ChEMBL document CHEMBL1687915, “Synthesis and biological evaluation of analogues of AKT (protein kinase B) inhibitor-IV” (J Med Chem, 2011).
The source made the active and inactive calls. No cut-off for these calls is given here.

Assays:
[1] = Cytotoxicity in human NHBE cells assessed as luciferase activity after 40 hrs by CellTiter-Glo luminescent cell viability assay; assay type: cell-based
Procedure, shortened: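 NHBE cells (passage 2, 2×10⁴ cells/cm²) grown on collagen-coated Transwell inserts, submerged for 5–7 days, then at air-liquid interface for a further 28 days (35 days total). Exposed to compound over a dose range, then viability read after 40 h as cellular ATP by CellTiter-Glo firefly luciferase. Triplicate or more.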

HeLa = experiment: Cytotoxicity in human HeLa cells assessed as luciferase activity after 24 hrs by CellTiter-Glo luminescent cell viability assay; assay type: functional, cell-based
Procedure, shortened: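 Viability of HeLa cells measured after 24 h of compound exposure by cellular ATP (firefly luciferase, CellTiter-Glo) over a dose-response range. IC50 derived from the curves, triplicate or more.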

[2] = Antiviral activity against Parainfluenza virus 5 expressing renilla luciferase infected in HeLa cells assessed as inhibition viral replication by luciferase based reporter gene assay; assay type: functional, cell-based
Procedure, shortened: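 HeLa cells infected with 1 MOI of recombinant PIV5 carrying renilla luciferase between the HN and L genes, then incubated with compound. Cells harvested 1 day post infection and assayed for renilla luciferase. Screened first as singletons at 1 μM, then at 0.5 μM. IC50 taken from dose-response curves, at least triplicate.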

[3] = system: Mycolicibacterium fortuitum; experiment: Antibacterial activity against 0.5 uM compound pretreated Mycobacterium fortuitum infected in human HeLa cells assessed as inhibition of bacterial replication; assay type: functional, organism-based
Procedure, shortened: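 HeLa cells seeded at 5×10^5/well in EMEM with 10% FBS overnight, 37 °C, 5% CO₂. Washed free of antibiotics, then infected with washed M. fortuitum in uptake buffer at MOI 5 for 24 h. After a warm DMEM wash, compound added at 0.5 μM in HeLa medium, with Triton X-100 (1%) and 0.1% DMSO controls. After 24 h more, cells lysed and plated for CFU on 7H11 agar. At least triplicate.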

[4] = Antiproliferative activity against human 786-O cells; assay type: functional, cell-based; conditions: 786-0
[5] = Inhibition of AKT -mediated FOXO1a nuclear export in human 786-O cells; assay type: cell-based
[6] = Homo sapiens, NHBE, 40 h, read-out: IC50
[7] = Homo sapiens, HeLa, 24 h, read-out: IC50
[8] = Mammalian orthorubulavirus 5, HeLa, read-out: IC50

Row | IC50 [2, 8] | IC50 ([2]; hela) | IC50 [5] | SMILES | IC50 [1, 6] | IC50 ([1]; nhbe) | IC50 (HeLa; [7]) | IC50 (HeLa; hela) | Activity [3] | IC50 [4]
1 | 590 nM | Dose-dependent effect |  | CN(/C=C/c1n(-c2ccccc2)c2ccc(-c3nc4ccccc4s3)cc2[n+]1CCc1ccccc1)c1ccccc1.[I-] | 5000 nM | Dose-dependent effect | 620 nM | Dose-dependent effect | inactive | 
2 | 520 nM | Dose-dependent effect | 625 nM | CC[n+]1c(/C=C/N(C)c2ccccc2)n(-c2ccccc2)c2ccc(-c3nc4ccccc4s3)cc21 | 3180 nM | Dose-dependent effect | 670 nM | Dose-dependent effect | inactive | < 1250 nM
3 | 410 nM | Dose-dependent effect |  | CCCCCC[n+]1c(/C=C/N(C)c2ccccc2)n(-c2ccccc2)c2ccc(-c3nc4ccccc4s3)cc21.[I-] | > 5000 nM | Dose-dependent effect | 420 nM | Dose-dependent effect | inactive | 
4 | 250 nM | Dose-dependent effect |  | CCCCCCCCCCCC[n+]1c(/C=C/N(C)c2ccccc2)n(-c2ccccc2)c2ccc(-c3nc4ccccc4s3)cc21.[I-] | > 5000 nM | Dose-dependent effect | 440 nM | Dose-dependent effect | inactive | 
